Measurements taken from ChEMBL document CHEMBL1137159, “Aminotriazine 5-HT7 antagonists” (Bioorg Med Chem Lett, 2004).

Columns and labels:
[1] = target: 5-hydroxytryptamine receptor 7 (Homo sapiens, UniProt P34969); assay: Binding affinity against 5-Hydroxy tryptamine 7 receptor
Method in brief: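 Membranes from CHO cells expressing human 5-HT7, homogenized, pelleted at 18,000g, stored at -80 °C. Each well held 30 µg protein in 50 mM HEPES. Incubation was 60 min at 25 °C with 0.1-1000 nM compound and 1 nM [3H]-5-carboxamidotryptamine; nonspecific binding was defined with 10 µM serotonin. Stopped with ice-cold HEPES, GF/B filtration, scintillation counting. Ki by nonlinear regression; triplicate or more.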

[2] = Oral bioavailability in rat; type: ADME, organism-based; conditions: in vivo
[3] = target: 5-hydroxytryptamine receptor 6 (Homo sapiens, UniProt P50406); assay: Binding affinity against 5-Hydroxy tryptamine 6 receptor
Chain of 5-hydroxytryptamine receptor 6 (P50406 whole entry): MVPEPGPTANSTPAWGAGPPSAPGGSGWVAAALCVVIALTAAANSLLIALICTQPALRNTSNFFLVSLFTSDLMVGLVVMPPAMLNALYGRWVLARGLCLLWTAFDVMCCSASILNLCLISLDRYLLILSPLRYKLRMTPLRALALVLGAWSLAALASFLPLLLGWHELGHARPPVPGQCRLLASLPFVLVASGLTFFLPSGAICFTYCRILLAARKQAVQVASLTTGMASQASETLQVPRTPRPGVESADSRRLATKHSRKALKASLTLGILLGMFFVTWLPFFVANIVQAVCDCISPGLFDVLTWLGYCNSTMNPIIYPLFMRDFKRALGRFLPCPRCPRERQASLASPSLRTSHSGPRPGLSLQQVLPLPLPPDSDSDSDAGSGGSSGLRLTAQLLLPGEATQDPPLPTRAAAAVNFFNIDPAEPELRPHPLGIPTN

[4] = target: T1, Adrenergic receptor alpha-1 (Homo sapiens, UniProt P35348+P25100+P35368); assay: Binding affinity against Alpha1 adrenergic receptor; type: protein assay
T1 sequence (P35348 whole entry): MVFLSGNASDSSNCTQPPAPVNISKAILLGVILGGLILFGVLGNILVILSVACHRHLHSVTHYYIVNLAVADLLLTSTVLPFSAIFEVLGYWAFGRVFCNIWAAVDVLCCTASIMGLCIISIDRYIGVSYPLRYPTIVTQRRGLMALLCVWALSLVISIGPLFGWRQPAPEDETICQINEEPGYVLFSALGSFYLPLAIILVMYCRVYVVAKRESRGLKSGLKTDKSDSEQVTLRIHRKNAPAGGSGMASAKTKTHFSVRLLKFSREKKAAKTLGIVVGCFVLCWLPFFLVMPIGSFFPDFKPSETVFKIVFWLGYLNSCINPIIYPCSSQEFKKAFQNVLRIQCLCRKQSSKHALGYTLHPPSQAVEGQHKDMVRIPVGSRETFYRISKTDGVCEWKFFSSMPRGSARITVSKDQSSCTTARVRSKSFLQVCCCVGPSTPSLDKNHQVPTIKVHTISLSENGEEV
T1 sequence (P25100 whole entry): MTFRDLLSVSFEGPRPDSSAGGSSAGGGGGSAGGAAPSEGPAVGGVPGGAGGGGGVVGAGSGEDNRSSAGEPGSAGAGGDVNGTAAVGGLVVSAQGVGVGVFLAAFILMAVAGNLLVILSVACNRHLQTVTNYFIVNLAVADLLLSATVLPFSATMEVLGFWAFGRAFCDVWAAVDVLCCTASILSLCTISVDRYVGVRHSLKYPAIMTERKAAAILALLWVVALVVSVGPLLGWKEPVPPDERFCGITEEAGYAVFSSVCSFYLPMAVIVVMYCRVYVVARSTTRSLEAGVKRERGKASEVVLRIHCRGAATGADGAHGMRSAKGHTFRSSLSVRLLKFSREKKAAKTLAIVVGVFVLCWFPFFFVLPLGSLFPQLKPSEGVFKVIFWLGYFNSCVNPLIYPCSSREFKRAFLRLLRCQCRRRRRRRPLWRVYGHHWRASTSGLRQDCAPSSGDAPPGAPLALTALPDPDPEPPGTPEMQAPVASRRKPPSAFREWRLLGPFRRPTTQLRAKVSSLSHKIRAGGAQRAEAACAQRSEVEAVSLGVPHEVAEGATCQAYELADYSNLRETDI
T1 sequence (P35368 whole entry): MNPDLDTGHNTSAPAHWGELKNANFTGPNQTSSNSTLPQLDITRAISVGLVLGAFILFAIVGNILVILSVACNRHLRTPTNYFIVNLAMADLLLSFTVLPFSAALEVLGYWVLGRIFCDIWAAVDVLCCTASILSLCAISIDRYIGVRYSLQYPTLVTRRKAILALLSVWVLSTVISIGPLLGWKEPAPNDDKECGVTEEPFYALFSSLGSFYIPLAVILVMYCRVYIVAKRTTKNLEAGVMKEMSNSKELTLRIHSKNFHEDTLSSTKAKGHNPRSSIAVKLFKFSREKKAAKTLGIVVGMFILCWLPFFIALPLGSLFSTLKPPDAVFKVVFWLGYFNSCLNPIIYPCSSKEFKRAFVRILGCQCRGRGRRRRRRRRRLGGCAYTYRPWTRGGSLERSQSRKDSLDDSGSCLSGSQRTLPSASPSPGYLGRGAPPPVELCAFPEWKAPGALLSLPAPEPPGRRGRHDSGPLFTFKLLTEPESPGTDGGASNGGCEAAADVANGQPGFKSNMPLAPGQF

[5] = target: T2, 5-hydroxytryptamine receptor 2C (Homo sapiens, UniProt P28335); assay: Binding affinity against 5-Hydroxy tryptamine 2C receptor
T2 sequence (P28335 whole entry): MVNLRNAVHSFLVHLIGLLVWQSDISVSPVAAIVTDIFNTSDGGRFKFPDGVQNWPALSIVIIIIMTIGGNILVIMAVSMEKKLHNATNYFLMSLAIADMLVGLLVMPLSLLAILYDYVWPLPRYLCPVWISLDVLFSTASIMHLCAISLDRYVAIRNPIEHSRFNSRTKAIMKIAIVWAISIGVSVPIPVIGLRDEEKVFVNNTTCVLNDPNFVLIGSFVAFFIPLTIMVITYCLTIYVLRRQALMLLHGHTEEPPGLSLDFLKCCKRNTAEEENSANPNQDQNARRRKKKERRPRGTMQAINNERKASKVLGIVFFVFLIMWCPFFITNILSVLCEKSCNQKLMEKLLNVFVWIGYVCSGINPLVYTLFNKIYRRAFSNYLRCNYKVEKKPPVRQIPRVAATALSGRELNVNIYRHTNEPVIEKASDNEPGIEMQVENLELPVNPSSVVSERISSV

Chain of 5-hydroxytryptamine receptor 7 (P34969 whole entry): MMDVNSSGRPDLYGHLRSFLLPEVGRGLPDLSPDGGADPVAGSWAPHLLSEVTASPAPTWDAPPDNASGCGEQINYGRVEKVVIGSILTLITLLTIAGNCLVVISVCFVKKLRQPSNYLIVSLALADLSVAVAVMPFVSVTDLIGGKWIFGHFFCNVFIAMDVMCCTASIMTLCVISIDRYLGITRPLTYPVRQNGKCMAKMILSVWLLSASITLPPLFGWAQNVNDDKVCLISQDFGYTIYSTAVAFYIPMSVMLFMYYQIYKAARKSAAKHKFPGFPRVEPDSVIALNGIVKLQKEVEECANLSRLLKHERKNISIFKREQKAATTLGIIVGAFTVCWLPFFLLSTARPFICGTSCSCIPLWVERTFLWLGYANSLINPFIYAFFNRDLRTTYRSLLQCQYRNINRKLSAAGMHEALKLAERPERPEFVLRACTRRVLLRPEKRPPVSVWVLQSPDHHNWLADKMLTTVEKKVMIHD

Compound	Ki [1] [nM]	bioavailability [2] [%]	Ki [3] [nM]	Ki [4] [nM]	Ki [5] [nM]
C[C@H](Nc1nc(NCCOc2ccccc2)nc(N(C)C)n1)c1ccccc1	23	–	–	–	–
CC(Nc1nc(N)nc(NCCc2cccnc2)n1)c1ccc(F)cc1 (racemic)	> 41000	–	–	–	–
C[C@@H](Nc1nc(N)nc(NCCOc2ccccc2)n1)c1ccccc1	> 1000	–	–	–	–
C[C@H](Nc1nc(N)nc(NCCc2ccccn2)n1)c1ccc(F)cc1	9	15	> 1000	> 1000	160
C[C@H](Nc1nc(N)nc(NCCOc2ccccc2)n1)c1ccccc1	3	12	> 1000	300	> 1000
CC(Nc1nc(N)nc(NCCc2ccccc2)n1)c1ccc(F)cc1 (stereo not drawn)	8	–	–	–	–
Cc1nc(NCCOc2ccccc2)nc(N[C@@H](C)c2ccccc2)n1	54	–	–	–	–
C[C@H](Nc1nc(F)nc(NCCOc2ccccc2)n1)c1ccccc1	10	–	–	–	–
CC(Nc1nc(N)nc(NCCc2ccncc2)n1)c1ccc(F)cc1 (racemic)	> 1000	–	–	–	–
CC(Nc1nc(N)nc(NCCCc2ccccc2)n1)c1ccccc1 (racemic)	60	–	–	–	–
C[C@H](Nc1nc(N)nc(NCCOc2ccc(F)cc2)n1)c1ccc(F)cc1	–	57	> 1000	100	> 1000
C[C@H](Nc1ncnc(NCCOc2ccccc2)n1)c1ccccc1	3	–	–	–	–
CC(Nc1nc(N)nc(NCCOc2ccccc2)n1)c1ccccc1 (racemic)	8	–	–	–	–
C[C@H](Nc1nc(N)nc(NCCc2ccc(F)cc2)n1)c1ccc(F)cc1	2	44	172	200	20
CC(Nc1nc(N)nc(NCCc2cccs2)n1)c1ccc(F)cc1 (racemic)	2	–	380	> 1000	10
